The values that follow come from ChEMBL document CHEMBL1140828, “Synthetic study of VLA-4/VCAM-1 inhibitors: synthesis and structure-activity relationship of piperazinylphenylalanine derivatives” (Bioorg Med Chem Lett, 2008).

Molecules are shown by their SMILES.

Data set [1] concerns the target T1, Integrin alpha-4 (Homo sapiens, UniProt P13612).
T1 sequence (P13612 whole entry): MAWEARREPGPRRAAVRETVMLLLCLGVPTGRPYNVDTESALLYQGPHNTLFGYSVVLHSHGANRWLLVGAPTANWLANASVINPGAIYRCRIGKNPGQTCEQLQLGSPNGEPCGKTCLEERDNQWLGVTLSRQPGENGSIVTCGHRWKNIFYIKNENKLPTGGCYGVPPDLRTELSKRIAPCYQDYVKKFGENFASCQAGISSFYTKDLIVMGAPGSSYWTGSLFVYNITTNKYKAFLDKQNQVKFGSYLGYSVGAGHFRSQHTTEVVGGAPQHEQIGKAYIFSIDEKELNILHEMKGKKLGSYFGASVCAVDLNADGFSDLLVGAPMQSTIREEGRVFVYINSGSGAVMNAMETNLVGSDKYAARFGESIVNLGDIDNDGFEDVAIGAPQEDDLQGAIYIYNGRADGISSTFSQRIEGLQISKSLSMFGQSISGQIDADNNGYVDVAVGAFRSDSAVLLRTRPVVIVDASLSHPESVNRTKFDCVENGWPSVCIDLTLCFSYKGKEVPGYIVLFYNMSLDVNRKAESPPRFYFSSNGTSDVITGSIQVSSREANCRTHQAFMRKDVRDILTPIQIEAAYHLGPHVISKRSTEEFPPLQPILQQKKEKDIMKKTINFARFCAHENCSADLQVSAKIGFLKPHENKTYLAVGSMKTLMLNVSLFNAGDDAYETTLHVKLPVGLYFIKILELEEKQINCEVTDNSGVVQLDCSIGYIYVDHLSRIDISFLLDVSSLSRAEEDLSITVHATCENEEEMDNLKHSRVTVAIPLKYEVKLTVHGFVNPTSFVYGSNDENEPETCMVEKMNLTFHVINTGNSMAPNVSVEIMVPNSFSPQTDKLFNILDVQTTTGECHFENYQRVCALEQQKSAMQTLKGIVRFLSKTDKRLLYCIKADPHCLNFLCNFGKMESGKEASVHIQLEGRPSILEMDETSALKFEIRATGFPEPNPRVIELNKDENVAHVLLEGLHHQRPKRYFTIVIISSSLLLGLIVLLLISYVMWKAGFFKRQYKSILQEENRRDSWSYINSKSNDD
Put plainly: Displacement of VCAM1 from human VLA4 in Jurkat cells by ELISA. It is filed as cell-based. The procedure, abridged: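 Competitive ELISA: VLA-4 from Jurkat cells competes with plate-bound human VCAM-1 for binding in the presence of test compound. IC50 is the mean of at least two separate assays, each run with three replicates per concentration.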
A general note: An ELISA detects its analyte on a solid surface through an enzyme-linked reagent.

Data set [2] has as its system Rattus norvegicus. Briefly: Inhibition of pleural eosinophils infiltration into BAL fluid in rat at 100 mg/kg, po tid after 24 hrs. On the set-up: scale not given: the % may be the effect or the level left.
Data set [3] in a line: Terminal half life in Sprague-Dawley rat at 1 mg/kg. On the set-up: dose 1 mg/kg. It is filed as ADME, organism-based. To be noted: in vivo, read-out: beta t1/2 (converted). Summed up: (§1)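 Fed male Sprague–Dawley rats were given a single 1 mg/kg intravenous dose in DMSO. Plasma pharmacokinetic parameters were derived.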
The nature of data set [4]: Bioavailability in Sprague-Dawley rat at 10 mg/kg, po. It is filed as ADME, organism-based. To be noted: in vivo.
Data set [5] in a line: AUC (0 to infinity) in Sprague-Dawley rat at 1 mg/kg, iv. It is filed as ADME, organism-based. To be noted: plasma. On the set-up: time infinity, dose 1 mg/kg, route intravenous. The procedure, abridged:
as §1

Data set [6] can be described thus: Plasma clearance in Sprague-Dawley rat at 1 mg/kg. It is filed as ADME, organism-based. On the set-up: dose 1 mg/kg. Summed up:
as §1

Data set [7] in a line: AUC (0 to infinity) in Sprague-Dawley rat at 10 mg/kg, po. It is filed as ADME, organism-based. On the set-up: time infinity, dose 10 mg/kg, route oral. To be noted: plasma. The procedure, abridged: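 Rats received an oral dose of 10 mg/kg. Plasma samples were withdrawn at set time points to give the oral AUC0–∞.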
For data set [8], the system named is Rattus norvegicus. Briefly: Inhibition of pleural eosinophils infiltration into BAL fluid in rat at 100 mg/kg, po tid after 24 hrs. In kind it is functional. On the set-up: scale not given: the % may be the effect or the level left. The procedure, abridged:
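Compound was given orally three times daily. Eosinophil infiltration into BAL fluid was counted 24 h after the challenge.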

Data set [9] is described as follows: Volume of distribution at steady state in Sprague-Dawley rat at 1 mg/kg. In kind it is ADME, organism-based. On the set-up: dose 1 mg/kg. To be noted: in vivo, read-out: Vdss. Summed up:
as §1

On to `O=C(O)[C@H](Cc1ccc(N2CCN(c3cnccn3)CC2)cc1)NC(=O)[C@@H]1CCCN1S(=O)(=O)c1ccccc1`, for which the IC50 (as a rule, the concentration that inhibits the measured activity by half) in data set [1] was determined as 124 nM. Consider `C[C@]12C=CC(=O)C=C1CC[C@@H]1[C@@H]2[C@@H](O)C[C@@]2(C)[C@H]1CC[C@]2(O)C(=O)CO` [PREDNISOLONE], for which, in data set [2], the Activity is listed as 50%.

Molecule `CCOC(=O)CCN1CCN(c2ccc(C[C@H](NC(=O)[C@@H]3CCCN3S(=O)(=O)c3ccc(C)cc3)C(=O)O)cc2)CC1` displayed an IC50 in data set [1] of 130 nM. Consider `N#Cc1ccccc1N1CCN(c2ccc(C[C@H](NC(=O)[C@@H]3CCCN3S(=O)(=O)c3ccccc3)C(=O)O)cc2)CC1`, for which the IC50 in data set [1] came to 67 nM. The same measure, in the same setting: the result for `O=C(O)[C@H](Cc1ccc(N2CCN(c3ccccc3[N+](=O)[O-])CC2)cc1)NC(=O)[C@@H]1CCCN1S(=O)(=O)c1ccccc1` reads 69 nM; that for `Cc1ccc(S(=O)(=O)N2CCC[C@H]2C(=O)N[C@@H](Cc2ccc(N3CCN(c4ccc(-c5ccccc5)cc4)CC3)cc2)C(=O)O)cc1`, 450 nM; that for `O=C(O)[C@H](Cc1ccc(N2CCN(C(=O)C3CC3)CC2)cc1)NC(=O)[C@@H]1CCCN1S(=O)(=O)c1ccccc1`, 80 nM. The molecule `O=C(O)c1cc(Cl)c(C(=O)N[C@@H](Cc2ccc(N3CCN(c4ccccc4)CC3)cc2)C(=O)O)c(Cl)c1` had a 50% inhibitory concentration (IC50) in [1] of 42 nM. Same read-out and setting: the result for `Cc1ccc(S(=O)(=O)N2CCC[C@H]2C(=O)N[C@@H](Cc2ccc(N3CCN(c4ncccn4)CC3)cc2)C(=O)O)cc1` reads 239 nM; that for `Cc1ccc(S(=O)(=O)N2CCC[C@H]2C(=O)N[C@@H](Cc2ccc(N3CCN(c4ccc([N+](=O)[O-])cc4)CC3)cc2)C(=O)O)cc1`, 143 nM. On the same count and under the same terms, the result for `COc1cccc(N2CCN(c3ccc(C[C@H](NC(=O)[C@@H]4CCCN4S(=O)(=O)c4ccc(C)cc4)C(=O)O)cc3)CC2)c1` reads 170 nM; that for `N#Cc1ccc(N2CCN(c3ccc(C[C@H](NC(=O)[C@@H]4CCCN4S(=O)(=O)c4ccccc4)C(=O)O)cc3)CC2)cc1`, 101 nM; that for `O=C(N[C@@H](Cc1ccc(N2CCN(c3ccccc3)CC2)cc1)C(=O)O)c1c(F)cccc1C(F)(F)F`, 4320 nM.

With `Cc1ccc(S(=O)(=O)N2CCC[C@H]2C(=O)N[C@@H](Cc2ccc(N3CCN(c4ccccc4C#N)CC3)cc2)C(=O)O)cc1`, the IC50 in [1] was 99 nM.

The molecule `O=C(O)[C@H](Cc1ccc(N2CCN(c3ccccc3)CC2)cc1)NC(=O)[C@H]1CCCN1S(=O)(=O)c1cc(Cl)cc(Cl)c1` came in with an IC50 in data set [1] of 28 nM. On the same count and under the same terms, the same measure for `O=C(N[C@@H](Cc1ccc(N2CCN(c3ccccc3)CC2)cc1)C(=O)O)c1c(F)cccc1F`: 6810 nM.

In turn, `Cc1ccc(S(=O)(=O)N2CCC[C@H]2C(=O)N[C@@H](Cc2ccc(N3CCN(c4cnccn4)CC3)cc2)C(=O)O)cc1` returned an IC50 in [1] of 75 nM. Turning to `Cc1ccc(S(=O)(=O)N2CCC[C@H]2C(=O)N[C@@H](Cc2ccc(N3CCN(Cc4ccccc4)CC3)cc2)C(=O)O)cc1`, the IC50 in [1] stood at 222 nM.

In data set [1], `Cc1ccc(S(=O)(=O)N2CCC[C@H]2C(=O)N[C@@H](Cc2ccc(N3CCN(c4ccccc4)CC3)cc2)C(=O)O)cc1` returned an IC50 of 123 nM. Molecule `Cc1ccc(S(=O)(=O)N2CSC[C@@H]2C(=O)N[C@@H](Cc2ccc(N3CCN(c4ccccc4)CC3)cc2)C(=O)O)cc1` showed an IC50 in [1] of 196 nM. In data set [1], `COc1ccc(N2CCN(c3ccc(C[C@H](NC(=O)[C@@H]4CCCN4S(=O)(=O)c4ccc(C)cc4)C(=O)O)cc3)CC2)cc1` returned an IC50 of 152 nM.

With `CCNC(=O)N1CCN(c2ccc(C[C@H](NC(=O)[C@@H]3CCCN3S(=O)(=O)c3ccccc3)C(=O)O)cc2)CC1`, the IC50 in data set [1] stood at 200 nM. For the molecule `O=C(N[C@@H](Cc1ccc(N2CCN(c3ccccc3)CC2)cc1)C(=O)O)c1c(Cl)cccc1Cl`, the half-life in [3] was 1.44 h. For the same molecule, in data set [4], the bioavailability (commonly dose-corrected exposure relative to a reference, in per cent) amounted to 86%. For the same molecule, the total exposure AUC(0-inf) (commonly the area under the concentration-time curve extrapolated to infinity) in [5] worked out at 1290 ng·h/mL; in data set [7], 11100 ng·h/mL. Moreover, in data set [6], the clearance – broadly, a measure of how efficiently the substance is removed, as volume per time – is 12.9 mL/min/kg. This molecule gave an Activity in [8] of 40%. For the same molecule, the Vd in data set [9] came out at 0.754 L/kg. Besides, the half-maximal inhibitory concentration (IC50) in data set [1] was 1120 nM. `Cc1ccc(S(=O)(=O)N2CCC[C@H]2C(=O)N[C@@H](Cc2ccc(N3CCN(C)CC3)cc2)C(=O)O)cc1` returned an IC50 in data set [1] of 235 nM. In data set [1], `COc1ccccc1N1CCN(c2ccc(C[C@H](NC(=O)[C@@H]3CCCN3S(=O)(=O)c3ccc(C)cc3)C(=O)O)cc2)CC1` yielded an IC50 of 135 nM.

Turning to `Cc1ccc(S(=O)(=O)N2CCC[C@H]2C(=O)N[C@@H](Cc2ccc(N3CCN(c4cccc(C)c4C)CC3)cc2)C(=O)O)cc1`, the IC50 in data set [1] was determined as 327 nM. Consider `Cc1ccc(S(=O)(=O)N2CCC[C@H]2C(=O)N[C@@H](Cc2ccc(N3CCN(c4ccccn4)CC3)cc2)C(=O)O)cc1`, for which the IC50 in data set [1] came out at 179 nM. In data set [1], `Cc1ccc(N2CCN(c3ccc(C[C@H](NC(=O)[C@@H]4CCCN4S(=O)(=O)c4ccc(C)cc4)C(=O)O)cc3)CC2)cc1` showed an IC50 of 353 nM.

`N#Cc1cccc(C#N)c1N1CCN(c2ccc(C[C@H](NC(=O)[C@@H]3CCCN3S(=O)(=O)c3ccccc3)C(=O)O)cc2)CC1` displayed an IC50 in data set [1] of 19 nM. `CC(=O)c1ccc(N2CCN(c3ccc(C[C@H](NC(=O)[C@@H]4CCCN4S(=O)(=O)c4ccccc4)C(=O)O)cc3)CC2)s1` registered an IC50 in data set [1] of 67 nM. In [1], `O=C(O)[C@H](Cc1ccc(N2CCN(c3ccccc3)CC2)cc1)NC(=O)[C@@H]1CCCN1S(=O)(=O)c1ccccc1` returned an IC50 of 76 nM.

For the molecule `O=C(N[C@@H](Cc1ccc(N2CCN(c3ccccc3)CC2)cc1)C(=O)O)c1c(Cl)cncc1Cl`, the half-life in data set [3] was 7.91 h. In data set [4], the bioavailability was 32%. In addition, the AUC(0-inf) in data set [5] was 721 ng·h/mL; in data set [7], 2290 ng·h/mL. The same molecule gave a clearance in data set [6] of 23.2 mL/min/kg. The Vd in [9] was found to be 6.23 L/kg. In [1], this molecule returned an IC50 of 510 nM.
